According to ChEMBL document CHEMBL1949561, “Synthesis and triplex-forming ability of oligonucleotides bearing 1-substituted 1H-1,2,3-triazole nucleobases” (Bioorg Med Chem, 2011):

Legend:
Format in all cases: nucleic-acid assay
Nucleic Acid [1] = assay: Binding affinity to 5'-GCTAAAAAGAAAGAGAGATCG-3'/5'- CGATCTCTCTTTCTTTTTAGC-3' double stranded DNA assessed as melting temperature at 1.5 uM in sodium phosphate buffer at pH 7 by UV spectrophotometric analysis
In short: (§1)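 UV melting of triplexes between each modified TFO and the 21-bp duplex target, in 7 mM sodium phosphate buffer (pH 7.0), 140 mM KCl and 10 mM MgCl₂. Each oligonucleotide at 1.5 µM final. Absorbance followed at 260 nm from 5 °C to 85 °C, scanned at 0.5 °C/min, to give Tm.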

Nucleic Acid [2] = assay: Binding affinity to 5'-GCTAAAAAGAGAGAGAGATCG-3'/5'- CGATCTCTCTCTCTTTTTAGC-3' double stranded DNA assessed as melting temperature at 1.5 uM in sodium phosphate buffer at pH 7 by UV spectrophotometric analysis; in short: as §1
Nucleic Acid [3] = assay: Binding affinity to5'-GCTAAAAAGACAGAGAGATCG-3'/5'- CGATCTCTCTGTCTTTTTAGC-3' double stranded DNA assessed as melting temperature at 1.5 uM in sodium phosphate buffer at pH 7 by UV spectrophotometric analysis; in short: as §1
Nucleic Acid [4] = assay: Binding affinity to 5'-GCTAAAAAGATAGAGAGATCG-3'/5'- CGATCTCTCTATCTTTTTAGC-3' double stranded DNA assessed as melting temperature at 1.5 uM in sodium phosphate buffer at pH 7 by UV spectrophotometric analysis; in short: as §1

SMILES	Tm (Nucleic Acid [1]) [°C]	Tm (Nucleic Acid [2]) [°C]	Tm (Nucleic Acid [3]) [°C]	Tm (Nucleic Acid [4]) [°C]
Cc1cn([C@H]2C[C@H](OP(=O)(O)OC[C@H]3O[C@@H](n4cc(C)c(=O)[nH]c4=O)C[C@@H]3OP(=O)(O)OC[C@H]3O[C@@H](n4cc(C)c(N)nc4=O)C[C@@H]3OP(=O)(O)OC[C@H]3O[C@@H](n4cc(C)c(=O)[nH]c4=O)C[C@@H]3OP(=O)(O)OC[C@H]3O[C@@H](n4cc(C)c(N)nc4=O)C[C@@H]3OP(=O)(O)OC[C@H]3O[C@@H](n4cc(C)c(=O)[nH]c4=O)C[C@@H]3OP(=O)(O)OC[C@H]3O[C@@H](c4cn(C56CC7CC(CC(C7)C5)C6)nn4)C[C@@H]3OP(=O)(O)OC[C@H]3O[C@@H](n4cc(C)c(=O)[nH]c4=O)C[C@@H]3OP(=O)(O)OC[C@H]3O[C@@H](n4cc(C)c(N)nc4=O)C[C@@H]3OP(=O)(O)OC[C@H]3O[C@@H](n4cc(C)c(=O)[nH]c4=O)C[C@@H]3OP(=O)(O)OC[C@H]3O[C@@H](n4cc(C)c(=O)[nH]c4=O)C[C@@H]3OP(=O)(O)OC[C@H]3O[C@@H](n4cc(C)c(=O)[nH]c4=O)C[C@@H]3OP(=O)(O)OC[C@H]3O[C@@H](n4cc(C)c(=O)[nH]c4=O)C[C@@H]3OP(=O)(O)OC[C@H]3O[C@@H](n4cc(C)c(=O)[nH]c4=O)C[C@@H]3O)[C@@H](COP(=O)(O)O[C@H]3C[C@H](n4cc(C)c(=O)[nH]c4=O)O[C@@H]3CO)O2)c(=O)nc1N	< 10	< 10	17	11
Cc1cn([C@H]2C[C@H](OP(=O)(O)OC[C@H]3O[C@@H](n4cc(C)c(=O)[nH]c4=O)C[C@@H]3OP(=O)(O)OC[C@H]3O[C@@H](n4cc(C)c(N)nc4=O)C[C@@H]3OP(=O)(O)OC[C@H]3O[C@@H](n4cc(C)c(=O)[nH]c4=O)C[C@@H]3OP(=O)(O)OC[C@H]3O[C@@H](n4cc(C)c(N)nc4=O)C[C@@H]3OP(=O)(O)OC[C@H]3O[C@@H](n4cc(C)c(=O)[nH]c4=O)C[C@@H]3OP(=O)(O)OC[C@H]3O[C@@H](c4cn(-c5cccc(NC(N)=O)c5)nn4)C[C@@H]3OP(=O)(O)OC[C@H]3O[C@@H](n4cc(C)c(=O)[nH]c4=O)C[C@@H]3OP(=O)(O)OC[C@H]3O[C@@H](n4cc(C)c(N)nc4=O)C[C@@H]3OP(=O)(O)OC[C@H]3O[C@@H](n4cc(C)c(=O)[nH]c4=O)C[C@@H]3OP(=O)(O)OC[C@H]3O[C@@H](n4cc(C)c(=O)[nH]c4=O)C[C@@H]3OP(=O)(O)OC[C@H]3O[C@@H](n4cc(C)c(=O)[nH]c4=O)C[C@@H]3OP(=O)(O)OC[C@H]3O[C@@H](n4cc(C)c(=O)[nH]c4=O)C[C@@H]3OP(=O)(O)OC[C@H]3O[C@@H](n4cc(C)c(=O)[nH]c4=O)C[C@@H]3O)[C@@H](COP(=O)(O)O[C@H]3C[C@H](n4cc(C)c(=O)[nH]c4=O)O[C@@H]3CO)O2)c(=O)nc1N	13	< 10	22	17
Cc1cn([C@H]2C[C@H](OP(=O)(O)OC[C@H]3O[C@@H](n4cc(C)c(=O)[nH]c4=O)C[C@@H]3OP(=O)(O)OC[C@H]3O[C@@H](n4cc(C)c(N)nc4=O)C[C@@H]3OP(=O)(O)OC[C@H]3O[C@@H](n4cc(C)c(=O)[nH]c4=O)C[C@@H]3OP(=O)(O)OC[C@H]3O[C@@H](n4cc(C)c(N)nc4=O)C[C@@H]3OP(=O)(O)OC[C@H]3O[C@@H](n4cc(C)c(=O)[nH]c4=O)C[C@@H]3OP(=O)(O)OC[C@H]3O[C@@H](c4cn(-c5cccc(O)c5)nn4)C[C@@H]3OP(=O)(O)OC[C@H]3O[C@@H](n4cc(C)c(=O)[nH]c4=O)C[C@@H]3OP(=O)(O)OC[C@H]3O[C@@H](n4cc(C)c(N)nc4=O)C[C@@H]3OP(=O)(O)OC[C@H]3O[C@@H](n4cc(C)c(=O)[nH]c4=O)C[C@@H]3OP(=O)(O)OC[C@H]3O[C@@H](n4cc(C)c(=O)[nH]c4=O)C[C@@H]3OP(=O)(O)OC[C@H]3O[C@@H](n4cc(C)c(=O)[nH]c4=O)C[C@@H]3OP(=O)(O)OC[C@H]3O[C@@H](n4cc(C)c(=O)[nH]c4=O)C[C@@H]3OP(=O)(O)OC[C@H]3O[C@@H](n4cc(C)c(=O)[nH]c4=O)C[C@@H]3O)[C@@H](COP(=O)(O)O[C@H]3C[C@H](n4cc(C)c(=O)[nH]c4=O)O[C@@H]3CO)O2)c(=O)nc1N	< 10	< 10	21	14

Now from value to molecule:

Tm (Nucleic Acid [1]) [°C]	Tm (Nucleic Acid [2]) [°C]	Tm (Nucleic Acid [3]) [°C]	Tm (Nucleic Acid [4]) [°C]	SMILES
< 10	< 10	21	13	Cc1ccc(-n2cc([C@H]3C[C@H](OP(=O)(O)OC[C@H]4O[C@@H](n5cc(C)c(=O)[nH]c5=O)C[C@@H]4OP(=O)(O)OC[C@H]4O[C@@H](n5cc(C)c(N)nc5=O)C[C@@H]4OP(=O)(O)OC[C@H]4O[C@@H](n5cc(C)c(=O)[nH]c5=O)C[C@@H]4OP(=O)(O)OC[C@H]4O[C@@H](n5cc(C)c(=O)[nH]c5=O)C[C@@H]4OP(=O)(O)OC[C@H]4O[C@@H](n5cc(C)c(=O)[nH]c5=O)C[C@@H]4OP(=O)(O)OC[C@H]4O[C@@H](n5cc(C)c(=O)[nH]c5=O)C[C@@H]4OP(=O)(O)OC[C@H]4O[C@@H](n5cc(C)c(=O)[nH]c5=O)C[C@@H]4O)[C@@H](COP(=O)(O)O[C@H]4C[C@H](n5cc(C)c(=O)[nH]c5=O)O[C@@H]4COP(=O)(O)O[C@H]4C[C@H](n5cc(C)c(N)nc5=O)O[C@@H]4COP(=O)(O)O[C@H]4C[C@H](n5cc(C)c(=O)[nH]c5=O)O[C@@H]4COP(=O)(O)O[C@H]4C[C@H](n5cc(C)c(N)nc5=O)O[C@@H]4COP(=O)(O)O[C@H]4C[C@H](n5cc(C)c(=O)[nH]c5=O)O[C@@H]4COP(=O)(O)O[C@H]4C[C@H](n5cc(C)c(N)nc5=O)O[C@@H]4COP(=O)(O)O[C@H]4C[C@H](n5cc(C)c(=O)[nH]c5=O)O[C@@H]4CO)O3)nn2)cc1
12	< 10	23	18	Cc1cn([C@H]2C[C@H](OP(=O)(O)OC[C@H]3O[C@@H](n4cc(C)c(=O)[nH]c4=O)C[C@@H]3OP(=O)(O)OC[C@H]3O[C@@H](n4cc(C)c(N)nc4=O)C[C@@H]3OP(=O)(O)OC[C@H]3O[C@@H](n4cc(C)c(=O)[nH]c4=O)C[C@@H]3OP(=O)(O)OC[C@H]3O[C@@H](n4cc(C)c(N)nc4=O)C[C@@H]3OP(=O)(O)OC[C@H]3O[C@@H](n4cc(C)c(=O)[nH]c4=O)C[C@@H]3OP(=O)(O)OC[C@H]3O[C@@H](c4cn(-c5ccc(N)cc5)nn4)C[C@@H]3OP(=O)(O)OC[C@H]3O[C@@H](n4cc(C)c(=O)[nH]c4=O)C[C@@H]3OP(=O)(O)OC[C@H]3O[C@@H](n4cc(C)c(N)nc4=O)C[C@@H]3OP(=O)(O)OC[C@H]3O[C@@H](n4cc(C)c(=O)[nH]c4=O)C[C@@H]3OP(=O)(O)OC[C@H]3O[C@@H](n4cc(C)c(=O)[nH]c4=O)C[C@@H]3OP(=O)(O)OC[C@H]3O[C@@H](n4cc(C)c(=O)[nH]c4=O)C[C@@H]3OP(=O)(O)OC[C@H]3O[C@@H](n4cc(C)c(=O)[nH]c4=O)C[C@@H]3OP(=O)(O)OC[C@H]3O[C@@H](n4cc(C)c(=O)[nH]c4=O)C[C@@H]3O)[C@@H](COP(=O)(O)O[C@H]3C[C@H](n4cc(C)c(=O)[nH]c4=O)O[C@@H]3CO)O2)c(=O)nc1N
